Laboratory results as given in the EternaBench riboswitch data.

System: MS2 coat protein
Assay: apparent Kd, MS2 coat protein; higher = weaker binding; RNA-MaP array; FMN 200 µM where present
Method in brief: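 Stalled E. coli RNA polymerase transcribed each design on Illumina sequencing-chip clusters. The clusters were titrated with SNAP-549-labelled MS2 coat protein, starting at 0.7 or 1.5 nM and doubling up to 3 µM, first without ligand and then with constant ligand, in 100 mM Tris-HCl pH 7.5, 80 mM KCl, 4 mM MgCl2, BSA, DTT, yeast tRNA and Tween-20. Green signal was normalised to red-channel RNA signal and to the control-cluster median Fmax. The apparent Kd is the median of filtered binding-curve fits made for each cluster.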

[1] = designed as: OFF switch for flavin mononucleotide, no ligand
[2] = ligand present: flavin mononucleotide, designed as: OFF switch for flavin mononucleotide
[3] = designed as: ON switch for flavin mononucleotide, no ligand
[4] = ligand present: flavin mononucleotide, designed as: ON switch for flavin mononucleotide

AUGCUAUACGAAGGAUAUGGUUACAUGAGGAUCACCCAUGUAAUUUUUGUGAUCUUGUUUAAGUUCCAGAAGGUCGUAUAGCUA
apparent Kd [1]: 42.2 nM | apparent Kd [2]: 156 nM

UGUUAAAUUGAUCCUGCAAGUACAUGAGGAUCACCCAUGUGCUAGGAUAUCGCGCAGCUAAAGACCGAGAAGGAGCACAAUGUA
apparent Kd [1]: 39.2 nM | apparent Kd [2]: 97.7 nM

GUCAGAUCGUGAGGAUAUACAACACUGCUUCGGCAGUGUAUUAAGAUCACAUGAGGAUCACCCAUGUAGAAGGCACGAGCUGAU
apparent Kd [1]: 13.3 nM | apparent Kd [2]: 236 nM

CGAUUUGUAGGAUAUGUAUGAGUAAUCCCUUUUUAUGAAGAACAUGAGGAUCACCCAUGUAGAAGGGCAUUGUA
apparent Kd [1]: 19.6 nM | apparent Kd [2]: 17.6 nM

AUGCUUAUCGAAGGAUAUGGUUACAUGAGGAUCACCCAUGUUAUGAUUGGUUACUUGUUUAGUUUCCAGAAGGUCGAUUAGUUA
apparent Kd [1]: 58.8 nM | apparent Kd [2]: 225 nM

UUGUUUCGUCAUUAACAUGAGGAUCACCCAUGUAUCGACUCAAAGGAUAUAUAUGCUUGUUUGCAAUAGAAGGUUGAUUGUUGU
apparent Kd [3]: 27.9 nM | apparent Kd [4]: 26.5 nM

UAAACACCCUCAUGUGCCUGAGGACAUGAGGAUCACCCAUGUGAGGAUAUAGCCAUUAAAUCUAACUAGAAGGUAUAGGAAAUC
apparent Kd [1]: 651 nM | apparent Kd [2]: 190 nM

GUUGUCUAUGUAGGAUAUGCGAGGCGAGGCCUCGCAGAAGGACAUGAGGAUCACCCAUGUAUUGCGGUCUGCGUUCAGAUCGCU
apparent Kd [1]: 32.9 nM | apparent Kd [2]: 286 nM

CAACUGCAUGUGAGGAUAUGCACCGGCCAAGCCGGGCAGAAGGCACAUGAGGAUCACCCAUGUCAUCCUAUUGC
apparent Kd [1]: 12.6 nM | apparent Kd [2]: 27.8 nM

UUACUCAUGUAAGGAUAUGCAGCCGAAACGGCUGCAGAAGGUACUAUAAUACAUGAGGAUCACCCAUGUAAAAUAAAUAAAGUC
apparent Kd [3]: 26.1 nM | apparent Kd [4]: 16.9 nM

GAGUGGAGGAAAGGAUAUACAAUGAUAAUCACAGUAGAAGGUUCUAACAUGAGGAUCACCCAUGUAGGACUAUACCAGAGAGGG
apparent Kd [3]: 13.1 nM | apparent Kd [4]: 12.5 nM

AUUAGCUGAGGAUAUGCAGCUUUGUUCGUCGAGUGAAAAGAACAUGAGGAUCACCCAUGUAGAAGGCAGUUGAC
apparent Kd [1]: 17.4 nM | apparent Kd [2]: 18.1 nM

GUAUGAGCGAUAGGAUAUACUGAGAUUGAAUGGGUAGAAGGAUCUCUUGUGGGAAAGACAUGAGGAUCACCCAUGUCACGGGCC
apparent Kd [3]: 122 nM | apparent Kd [4]: 130 nM

UGUACUAUAAGGUUAAUUGUAUAUUGAGAAGGCAUUCACAUGAGGAUCACCCAUGUAACAUGGGAUGAGGAUAUCAUUUUGUAC
apparent Kd [3]: 232 nM | apparent Kd [4]: 32.6 nM

AUGUACCGGUGAGGAUAUUUUUAAUAGAGCUUUAUGAUAUACAUGAGGAUCACCCAUGUUACGUUAAAGAAGGCAUCGGAUUAA
apparent Kd [1]: 21 nM | apparent Kd [2]: 15.9 nM

UGUAUGGACAGAGGAUAUACGGAUAGGAUCUACUAUCAAACAAGUCCUACAUGAGGAUCACCCAUGUAGAAGGCUGUCCAUACU
apparent Kd [1]: 16.4 nM | apparent Kd [2]: 22.7 nM

AUAAUGUGAGGAUAUCAGUCGACUAGCUGCGGCUAGUCGACUGAGAAGGCACAUGAGGAUCACCCAUGUGUUUC
apparent Kd [1]: 17.9 nM | apparent Kd [2]: 40.8 nM

UUGCAGUCGUCAGGAUAUAGUAUUACGGCCUUUCAUUUCUUCAUACAUGAGGAUCACCCAUGUCGCUAGAAGGGCUUAUCGCUU
apparent Kd [1]: 14.8 nM | apparent Kd [2]: 13.2 nM

CUGAUGUGAGGAUAUCGGGCUACAGGACUGCUGCUAGCAAACGAGAAGGCACAUGAGGAUCACCCAUGUGAGAG
apparent Kd [1]: 18.1 nM | apparent Kd [2]: 25.4 nM

UGGAUGGUAUGAGGAUAUGCGCGCGAAACGCGCGCAGAAGGCAUGUCAAUAGACAUGAGGAUCACCCAUGUAUUAUCUAUCCAA
apparent Kd [3]: 203 nM | apparent Kd [4]: 14.8 nM

GCCAUCGCAUGAGGAUAUGCUCCGGUUUCCGGAGCAGAAGGCGUGUCAUAAGACAUGAGGAUCACCCAUGUAGCUAAGAUGGCA
apparent Kd [3]: 249 nM | apparent Kd [4]: 10.8 nM

AUACAUGAGGAUCACCCAUGUUACUGGGUCUUAAUAGAUCGUAGAAGGAUGUUAUUAUUAAUUUCAUAGGAUAUACUAUUUAGU
apparent Kd [1]: 48.3 nM | apparent Kd [2]: 32.9 nM

AUCAGCUCGUCAGGAUAUACGUCACUGCUUCGGCAGUGUGGUAAGAUAACAUGAGGAUCACCCAUGUAGAAGGGACGAGCUGAU
apparent Kd [1]: 6.3 nM | apparent Kd [2]: 12.1 nM

AGCACGUCAGGAUAUCUGAUGUCUAACUUCGGUUAGACAUCAGAGAAGGGACAUGAGGAUCACCCAUGUGCAAA
apparent Kd [1]: 60.6 nM | apparent Kd [2]: 77.9 nM

CCCUCACAUGAGGAUCACCCAUGUUAGGAUAUCUACCAGGAGCUAUGAUUAGCCCAACGGAGAAGGAACGUGCA
apparent Kd [1]: 17.9 nM | apparent Kd [2]: 17.4 nM

GGUCGUUGAGGAUAUACGAACAUGUCGCCAGAUGUCAUGGUACAUGAGGAUCACCCAUGUAGAAGGUGGUGGUC
apparent Kd [1]: 75 nM | apparent Kd [2]: 25.7 nM

ACAUUAGUACCACAUGUAUUACAUGAGGAUCACCCAUGUAACUAGGAUAUGUAUUAGAAUUUACAACAGAAGGAGUUAAUAUGU
apparent Kd [1]: 9.8 nM | apparent Kd [2]: 11.9 nM
